Laboratory results: ChEMBL document CHEMBL1150282, “Synthesis and biological evaluation of pyridazinone analogues as potential cardiac positron emission tomography tracers” (J Med Chem, 2008)

Experiments:
[1] = Inhibition of mitochondrial complex 1 in bovine heart mitochondria assessed as effect on rate of NADH oxidation; set-up: species or system Bos taurus
Outline: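 Bovine heart submitochondrial particles (45 µg/mL final) in 50 mM K₂HPO₄ pH 7.4 with 0.4 µM antimycin A and 2 mM KCN. Inhibitor at varying concentrations preincubated 4 min, then 100 µM decyl ubiquinone and 50 µM NADH added. NADH oxidation followed at 340 nm, 37 °C, 120 s; IC50 is concentration giving 50% inhibition.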

[2] = Ratio of drug uptake in heart to blood of Sprague-Dawley rat at 15 uCi, iv after 30 mins; format: ADME, organism-based; conditions: heart and blood (heart-to-blood ratio), read-out: Activity
Outline: (§1)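 Same rat protocol: pentobarbital-anesthetized male SD rats (300–400 g), about 15 µCi iv in 10% ethanol saline via femoral vein, three animals per point, gamma counting of weighed tissues with decay correction. Ratios formed from heart %ID/g over blood, lung, liver or femur %ID/g at 30 min post injection.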

Lung [3] = test: Biodistribution in Sprague-Dawley rat lung at 15 uCi, iv after 120 mins; format: ADME, organism-based; conditions: in vivo, 2 h
Outline: (§2)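 Male Sprague–Dawley rats (300–400 g) anesthetized with sodium pentobarbital 50 mg/kg ip; left femoral vein cannulated; about 15 µCi radiotracer in 0.3 mL 10% ethanol saline given iv. Killed in CO₂ at 30 or 120 min (n = 3 per time point); tissues weighed and gamma-counted. Counts decay-corrected, net dose from syringe and catheter residues subtracted; expressed as %ID/g ± SD.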

Blood [4] = test: Biodistribution in Sprague-Dawley rat blood at 15 uCi, iv after 30 mins; format: ADME, organism-based; conditions: in vivo, 0.5 h; outline: as §2
Heart [5] = test: Biodistribution in Sprague-Dawley rat heart at 15 uCi, iv after 30 mins; format: ADME, organism-based; conditions: in vivo, 0.5 h; outline: as §2
[6] = Ratio of drug uptake in heart to femur of Sprague-Dawley rat at 15 uCi, iv after30 mins; format: ADME, organism-based; conditions: in vivo, 0.5 h; outline: as §1
[7] = Ratio of drug uptake in heart to lung of Sprague-Dawley rat at 15 uCi, iv after30 mins; format: ADME, organism-based; conditions: in vivo, 0.5 h; outline: as §1
Femur [8] = test: Biodistribution in Sprague-Dawley rat femur at 15 uCi, iv after 30 mins; format: ADME, organism-based; conditions: in vivo, 0.5 h; outline: as §2
Liver [9] = test: Biodistribution in Sprague-Dawley rat liver at 15 uCi, iv after 120 mins; format: ADME, organism-based; conditions: in vivo, 2 h; outline: as §2
[10] = Ratio of drug uptake in heart to liver of Sprague-Dawley rat at 15 uCi, iv after30 mins; format: ADME, organism-based; conditions: in vivo, 0.5 h; outline: as §1
Blood [11] = test: Biodistribution in Sprague-Dawley rat blood at 15 uCi, iv after 120 mins; format: ADME, organism-based; conditions: in vivo, 2 h; outline: as §2
Lung [12] = test: Biodistribution in Sprague-Dawley rat lung at 15 uCi, iv after 30 mins; format: ADME, organism-based; conditions: in vivo, 0.5 h; outline: as §2
Heart [13] = test: Biodistribution in Sprague-Dawley rat heart at 15 uCi, iv after 120 mins; format: ADME, organism-based; conditions: in vivo, 2 h; outline: as §2
Liver [14] = test: Biodistribution in Sprague-Dawley rat liver at 15 uCi, iv after 30 mins; format: ADME, organism-based; conditions: in vivo, 0.5 h; outline: as §2
Femur [15] = test: Biodistribution in Sprague-Dawley rat femur at 15 uCi, iv after 120 mins; format: ADME, organism-based; conditions: in vivo, 2 h; outline: as §2

With `CC(C)(C)c1ccc(CSc2cnn(C(C)(C)C)c(=O)c2Cl)cc1` [PYRIDABEN] the IC50 [1] was 8 nM.
Molecule `CC(C)(C)c1ccc(COc2cnn(C(C)(C)C)c(=O)c2Cl)cc1` has an IC50 [1] of 64 nM.
Work on `CC(C)(C)n1ncc(OCc2ccc(OCCCF)cc2)c(Cl)c1=O` yielded a Kp at 0.5 h [2] of 9.27, a Drug uptake (Lung [3]) of 0.08 % ID/g and a Drug uptake (Blood [4]) of 0.15 % ID/g. For the same molecule, the Drug uptake (Heart [5]) was 1.31 % ID/g, the Activity [6] was 2 and the Activity [7] was 5.4. The IC50 [1] was 47 nM, the Drug uptake (Femur [8]) was 0.65 % ID/g and the Drug uptake (Liver [9]) was 0.55 % ID/g. For the same molecule, the Activity [10] was 0.77, the Drug uptake (Blood [11]) was 0.07 % ID/g and the Drug uptake (Lung [12]) was 0.24 % ID/g. For the same molecule, the Drug uptake (Heart [13]) was 0.86 % ID/g, the Drug uptake (Liver [14]) was 1.7 % ID/g and the Drug uptake (Femur [15]) was 0.76 % ID/g.
In the case of `CC(C)(C)n1ncc(OCc2ccc3ccccc3c2)c(Cl)c1=O`, the IC50 [1] is reported as 60 nM.
For `CC(C)(C)c1ccc(CNc2cnn(C(C)(C)C)c(=O)c2Cl)cc1`, the IC50 [1] was 4000 nM.
Molecule `CC(C)(C)c1ccc(CSc2cnn(C(C)(C)C)c(=O)c2CF)cc1` has an IC50 [1] of 250 nM.
Work on `CC(C)(C)c1ccc(CCOc2cnn(C(C)(C)C)c(=O)c2Cl)cc1` yielded an IC50 [1] of 711 nM.
`CC(C)(C)c1ccc(CSc2cnn(C(C)(C)C)c(=O)c2F)cc1` gave an IC50 [1] of 279 nM.
`[18F]CCCCc1ccc(CCOc2ncnc3ccccc23)cc1` showed an IC50 [1] of 11 nM.
Work on `CC(C)(C)n1ncc(OCc2ccccc2)c(Cl)c1=O` yielded an IC50 [1] of 850 nM.
In the case of `Cc1c(SCc2ccc(C(C)(C)C)cc2)oc2ccccc2c1=O`, the IC50 [1] is reported as 52 nM.
In the case of `CC(C)(C)n1ncc(OCc2ccc3ncccc3c2)c(Cl)c1=O`, the IC50 [1] is reported as 221 nM.
For `Cc1c(SCc2ccc(C(C)(C)C)cc2)cnn(C(C)(C)C)c1=O`, the IC50 [1] was 21 nM.
For `Cc1c(SCc2ccc(CCCC[18F])cc2)oc2ccccc2c1=O`, the IC50 [1] was 9 nM.
In the case of `CC(C)(C)n1ncc(OCc2ccc(COCCF)cc2)c(Cl)c1=O` [FLURPIRIDAZ], the Kp at 0.5 h [2] is reported as 30, the Drug uptake (Lung [3]) is reported as 0.28 % ID/g and the Drug uptake (Blood [4]) is reported as 0.11 % ID/g. The Drug uptake (Heart [5]) was 3.41 % ID/g, the Activity [6] was 7.51 and the Activity [7] was 16.05. It also gave an IC50 [1] of 11 nM, a Drug uptake (Femur [8]) of 0.45 % ID/g and a Drug uptake (Liver [9]) of 0.55 % ID/g. It also gave an Activity [10] of 2.74, a Drug uptake (Blood [11]) of 0.19 % ID/g and a Drug uptake (Lung [12]) of 0.21 % ID/g. For the same molecule, the Drug uptake (Heart [13]) was 3.47 % ID/g, the Drug uptake (Liver [14]) was 1.25 % ID/g and the Drug uptake (Femur [15]) was 0.75 % ID/g.
`CC(C)(C)n1ncc(OCc2ccc(CCCCF)cc2)c(Cl)c1=O` showed a Kp at 0.5 h [2] of 60.7, a Drug uptake (Lung [3]) of 0.18 % ID/g and a Drug uptake (Blood [4]) of 0.11 % ID/g. The Drug uptake (Heart [5]) was 2.94 % ID/g, the Activity [6] was 6.84 and the Activity [7] was 14.93. It also gave an IC50 [1] of 15 nM, a Drug uptake (Femur [8]) of 0.43 % ID/g and a Drug uptake (Liver [9]) of 0.62 % ID/g. The Activity [10] was 1.45, the Drug uptake (Blood [11]) was 0.04 % ID/g and the Drug uptake (Lung [12]) was 0.01 % ID/g. It also gave a Drug uptake (Heart [13]) of 2.99 % ID/g, a Drug uptake (Liver [14]) of 2.03 % ID/g and a Drug uptake (Femur [15]) of 1.16 % ID/g.
In the case of `CCCCc1ccc(COc2cnn(C(C)(C)C)c(=O)c2Cl)cc1`, the IC50 [1] is reported as 17 nM.
Molecule `CCCCCCCCCCSC1N=CN(C(C)(C)C)C(=O)C1Cl` (stereo not drawn) has an IC50 [1] of over 4000 nM.
`CC(C)(C)c1ccc(CCOc2ncnc3ccccc23)cc1` [FENAZAQUIN] gave an IC50 [1] of 90 nM.
With `[2H]C([2H])(Oc1cnn(C(C)(C)C)c(=O)c1Cl)c1ccc(COC([2H])([2H])C([2H])([2H])F)cc1` the Kp at 0.5 h [2] was 12.7, the Drug uptake (Lung [3]) was 0.13 % ID/g and the Drug uptake (Blood [4]) was 0.08 % ID/g. The Drug uptake (Heart [5]) was 1.09 % ID/g, the Activity [6] was 4.6 and the Activity [7] was 7.33. It also gave an IC50 [1] of 28 nM, a Drug uptake (Femur [8]) of 0.23 % ID/g and a Drug uptake (Liver [9]) of 0.44 % ID/g. It also gave an Activity [10] of 1.7, a Drug uptake (Blood [11]) of 0.1 % ID/g and a Drug uptake (Lung [12]) of 0.15 % ID/g. For the same molecule, the Drug uptake (Heart [13]) was 1.6 % ID/g, the Drug uptake (Liver [14]) was 0.64 % ID/g and the Drug uptake (Femur [15]) was 0.78 % ID/g.
`CCC(CF)Oc1ccc(COc2cnn(C(C)(C)C)c(=O)c2Cl)cc1` (stereo not drawn) gave a Kp at 0.5 h [2] of 6.05, a Drug uptake (Lung [3]) of 0.22 % ID/g and a Drug uptake (Blood [4]) of 0.18 % ID/g. It also gave a Drug uptake (Heart [5]) of 1.05 % ID/g, an Activity [6] of 0.89 and an Activity [7] of 1.37. The IC50 [1] was 16 nM, the Drug uptake (Femur [8]) was 1.23 % ID/g and the Drug uptake (Liver [9]) was 0.39 % ID/g. The Activity [10] was 1.11, the Drug uptake (Blood [11]) was 0.06 % ID/g and the Drug uptake (Lung [12]) was 0.79 % ID/g. The Drug uptake (Heart [13]) was 1.24 % ID/g, the Drug uptake (Liver [14]) was 0.98 % ID/g and the Drug uptake (Femur [15]) was 3 % ID/g.
Molecule `CC(C)(C)n1ncc(OCc2ccc(-c3ccccc3)cc2)c(Cl)c1=O` has an IC50 [1] of 31 nM.
`CC(F)CCc1ccc(COc2cnn(C(C)(C)C)c(=O)c2Cl)cc1` (stereo not drawn) gave a Kp at 0.5 h [2] of 20.8, a Drug uptake (Lung [3]) of 0.14 % ID/g and a Drug uptake (Blood [4]) of 0.11 % ID/g. The Drug uptake (Heart [5]) was 2.25 % ID/g, the Activity [6] was 1.98 and the Activity [7] was 12.49. For the same molecule, the IC50 [1] was 10 nM, the Drug uptake (Femur [8]) was 1.14 % ID/g and the Drug uptake (Liver [9]) was 0.63 % ID/g. It also gave an Activity [10] of 1.78, a Drug uptake (Lung [12]) of 0.18 % ID/g and a Drug uptake (Heart [13]) of 2.14 % ID/g. For the same molecule, the Drug uptake (Liver [14]) was 1.27 % ID/g and the Drug uptake (Femur [15]) was 2.38 % ID/g.
With `C=C(C)[C@H]1Cc2c(ccc3c2O[C@@H]2COc4cc(OC)c(OC)cc4[C@@H]2C3=O)O1` [ROTENONE] the IC50 [1] was 16 nM.
Work on `CC(F)COc1ccc(COc2cnn(C(C)(C)C)c(=O)c2Cl)cc1` (stereo not drawn) yielded a Kp at 0.5 h [2] of 13.2, a Drug uptake (Lung [3]) of 0.06 % ID/g and a Drug uptake (Blood [4]) of 0.09 % ID/g. For the same molecule, the Drug uptake (Heart [5]) was 1.15 % ID/g, the Activity [6] was 0.4 and the Activity [7] was 11.41. For the same molecule, the IC50 [1] was 8 nM, the Drug uptake (Femur [8]) was 2.91 % ID/g and the Drug uptake (Liver [9]) was 0.4 % ID/g. The Activity [10] was 2.62, the Drug uptake (Blood [11]) was 0.04 % ID/g and the Drug uptake (Lung [12]) was 0.1 % ID/g. For the same molecule, the Drug uptake (Heart [13]) was 1.14 % ID/g, the Drug uptake (Liver [14]) was 0.44 % ID/g and the Drug uptake (Femur [15]) was 3.91 % ID/g.
`CCCCOc1ccc(COc2cnn(C(C)(C)C)c(=O)c2Cl)cc1` showed an IC50 [1] of 27 nM.
